Assay results as given in ChEMBL document CHEMBL3286193, “Discovery of a series of 2,5-diaminopyrimidine covalent irreversible inhibitors of Bruton's tyrosine kinase with in vivo antitumor activity” (J Med Chem, 2014).
Calls of active or inactive are those of the source. No cut-off for these calls is given here.

What was measured:
[1] = target: Mitogen-activated protein kinase 14 (Homo sapiens) (UniProt Q16539); experiment: Inhibition of P38-alpha MAPK (unknown origin) at 0.5 uM by [33P]-ATP filter binding assay
In short: (§1)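 Kinase panel of 18 enzymes; inhibition tested at 0.5 μM. Values are means of duplicates.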

[2] = target: Tyrosine-protein kinase Blk (Homo sapiens, UniProt P51451); experiment: Inhibition of Blk (unknown origin) after 1 hr by HTRF assay
In short: (§2)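 Recombinant kinases tested by HTRF KinEase protocol. Enzyme preincubated with inhibitor for a fixed 10 min. IC50 values are means of duplicates.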

[3] = target: Epidermal growth factor receptor (Homo sapiens, UniProt P00533); experiment: Inhibition of EGFR (unknown origin) after 1 hr by HTRF assay
Sequence of Epidermal growth factor receptor (P00533 whole entry): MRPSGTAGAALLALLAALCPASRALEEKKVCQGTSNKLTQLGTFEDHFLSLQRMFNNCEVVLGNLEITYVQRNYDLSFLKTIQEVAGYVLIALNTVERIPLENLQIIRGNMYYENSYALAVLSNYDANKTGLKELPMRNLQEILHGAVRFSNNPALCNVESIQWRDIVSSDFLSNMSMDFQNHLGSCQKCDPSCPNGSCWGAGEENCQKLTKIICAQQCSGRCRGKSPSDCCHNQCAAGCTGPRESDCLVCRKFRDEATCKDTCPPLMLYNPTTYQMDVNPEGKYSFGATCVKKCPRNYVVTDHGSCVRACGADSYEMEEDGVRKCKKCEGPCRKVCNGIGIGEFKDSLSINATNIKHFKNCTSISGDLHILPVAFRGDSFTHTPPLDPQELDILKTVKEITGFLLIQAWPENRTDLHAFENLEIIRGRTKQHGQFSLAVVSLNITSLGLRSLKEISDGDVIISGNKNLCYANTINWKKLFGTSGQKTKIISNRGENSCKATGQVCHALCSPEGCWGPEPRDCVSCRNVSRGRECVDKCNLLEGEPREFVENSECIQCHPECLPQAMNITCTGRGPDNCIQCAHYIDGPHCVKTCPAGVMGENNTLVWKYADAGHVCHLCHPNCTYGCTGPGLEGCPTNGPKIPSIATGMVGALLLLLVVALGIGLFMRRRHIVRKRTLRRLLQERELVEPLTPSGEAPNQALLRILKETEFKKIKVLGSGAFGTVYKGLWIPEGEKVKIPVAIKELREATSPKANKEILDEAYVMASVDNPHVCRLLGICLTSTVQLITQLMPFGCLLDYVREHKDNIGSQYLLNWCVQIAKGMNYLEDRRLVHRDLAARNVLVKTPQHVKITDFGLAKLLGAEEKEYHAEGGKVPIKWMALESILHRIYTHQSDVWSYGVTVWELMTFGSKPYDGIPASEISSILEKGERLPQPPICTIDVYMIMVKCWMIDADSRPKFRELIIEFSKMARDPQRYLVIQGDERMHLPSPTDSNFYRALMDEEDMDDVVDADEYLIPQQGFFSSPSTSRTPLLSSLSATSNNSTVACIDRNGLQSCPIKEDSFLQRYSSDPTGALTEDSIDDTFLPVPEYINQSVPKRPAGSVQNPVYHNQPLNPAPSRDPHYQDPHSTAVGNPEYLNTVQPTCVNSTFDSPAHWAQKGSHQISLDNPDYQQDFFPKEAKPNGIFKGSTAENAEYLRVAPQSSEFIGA
In short: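 Commercial recombinant kinase, assayed in the HTRF KinEase format following the kit protocol. Enzyme and inhibitor were preincubated for a fixed 10 min before the reaction.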

[4] = target: Receptor tyrosine-protein kinase erbB-4 (Homo sapiens, UniProt Q15303); experiment: Inhibition of HER4 (unknown origin) after 1 hr by HTRF assay; in short: as §2
[5] = target: Tyrosine-protein kinase ITK/TSK (Homo sapiens, UniProt Q08881); experiment: Inhibition of Itk (unknown origin) after 1 hr by HTRF assay; in short: as §2
Sequence of Tyrosine-protein kinase ITK/TSK (Q08881 whole entry, the tested form may be a part): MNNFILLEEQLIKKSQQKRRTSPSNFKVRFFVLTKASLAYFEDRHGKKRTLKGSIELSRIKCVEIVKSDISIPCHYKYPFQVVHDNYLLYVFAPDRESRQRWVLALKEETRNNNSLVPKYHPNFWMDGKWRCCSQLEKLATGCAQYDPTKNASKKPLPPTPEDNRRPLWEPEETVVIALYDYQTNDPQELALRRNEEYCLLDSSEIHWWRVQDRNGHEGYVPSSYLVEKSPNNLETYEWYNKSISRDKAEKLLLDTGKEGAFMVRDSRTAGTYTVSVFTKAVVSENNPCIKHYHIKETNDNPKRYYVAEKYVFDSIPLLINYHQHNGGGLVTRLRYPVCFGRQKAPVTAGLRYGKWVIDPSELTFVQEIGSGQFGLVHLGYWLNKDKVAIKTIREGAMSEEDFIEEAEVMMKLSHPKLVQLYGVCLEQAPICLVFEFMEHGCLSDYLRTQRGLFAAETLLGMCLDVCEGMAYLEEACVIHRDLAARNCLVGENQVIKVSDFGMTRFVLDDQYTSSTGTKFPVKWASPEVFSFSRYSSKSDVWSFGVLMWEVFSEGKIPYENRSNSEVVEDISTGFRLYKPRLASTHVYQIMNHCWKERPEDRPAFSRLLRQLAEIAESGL

[6] = target: Tyrosine-protein kinase BTK (Homo sapiens, UniProt Q06187); experiment: Binding affinity to Btk kinase domain (387 to 659) (unknown origin) assessed as compound-protein covalent adduct formation at 1:3 protein to compound molar ratio at 4 degC after 1 hr by LC-MS analysis
Sequence of Tyrosine-protein kinase BTK (Q06187 whole entry, the tested form may be a part): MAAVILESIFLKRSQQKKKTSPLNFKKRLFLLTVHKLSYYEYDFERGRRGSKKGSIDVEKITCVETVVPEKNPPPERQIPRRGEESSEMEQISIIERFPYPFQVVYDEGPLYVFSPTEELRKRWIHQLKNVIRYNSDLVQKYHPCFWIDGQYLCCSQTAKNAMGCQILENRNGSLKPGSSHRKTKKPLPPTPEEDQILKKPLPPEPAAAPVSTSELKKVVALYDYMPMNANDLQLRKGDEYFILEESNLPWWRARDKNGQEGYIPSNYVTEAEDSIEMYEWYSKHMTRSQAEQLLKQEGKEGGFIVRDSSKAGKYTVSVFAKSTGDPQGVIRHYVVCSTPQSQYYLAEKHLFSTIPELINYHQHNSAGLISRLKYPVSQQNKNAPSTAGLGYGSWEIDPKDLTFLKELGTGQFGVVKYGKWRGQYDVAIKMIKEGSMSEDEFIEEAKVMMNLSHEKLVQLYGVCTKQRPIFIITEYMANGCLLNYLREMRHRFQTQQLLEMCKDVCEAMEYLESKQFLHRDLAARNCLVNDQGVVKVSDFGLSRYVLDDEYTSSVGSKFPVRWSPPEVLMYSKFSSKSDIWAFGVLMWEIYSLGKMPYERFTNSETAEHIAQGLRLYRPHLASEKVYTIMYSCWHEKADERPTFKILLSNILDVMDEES
In short: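 Btk kinase domain (residues 387−659, MW 32136) incubated with 3 equiv of compound at 4 °C for 1 h. Mass spectrometry of the intact protein checked for mass peak shift consistent with 1-to-1 protein−compound adducts.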

[7] = system: MM1R; experiment: Cytotoxicity against human MM1R cells assessed as growth inhibition at 1 to 10 uM after 72 hrs by CellTiter-Glo luminescent cell viability assay; assay type: functional, cell-based
[8] = system: RL; experiment: Cytotoxicity against human RL cells assessed as growth inhibition at 1 to 10 uM after 72 hrs by CellTiter-Glo luminescent cell viability assay; assay type: functional, cell-based
[9] = Cytotoxicity against human Pfeiffer cells assessed as growth inhibition after 72 hrs by CellTiter-Glo luminescent cell viability assay; assay type: functional; conditions: Homo sapiens, Pfeiffer, 72 h
In short: (§3)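 Lymphoma cells seeded at 5000 cells/well, incubated 24 h, then exposed to compounds for 72 h. Viability read by CellTiter-Glo luminescence. GI50 from dose−response curves, mean of two or three independent experiments in triplicate.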

[10] = system: WSU-NHL; experiment: Cytotoxicity against human WSU-NHL cells assessed as growth inhibition after 72 hrs by CellTiter-Glo luminescent cell viability assay; assay type: functional; in short: as §3
[11] = Stability of the compound in FaSSIF assessed as compound remaining at 1 uM measured at 24 hrs by LC-MS analysis; assay type: ADME; conditions: read-out: Stability
In short: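 Compound solutions in FaSSIF shaken at 350 rpm at 37 °C. Samples taken at 2, 6, 10 and 24 h and quantified by LC−MS as % remaining.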

[12] = Half life in ICR mouse at 1 mg/kg, iv by LC-MS analysis; assay type: ADME, organism-based; design: dose 1 mg/kg, route intravenous; conditions: in vivo
In short: (§4)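 ICR mice (n = 3) given a single intravenous injection at 1 mg/kg. Blood sampled at various time points and analyzed by LC−MS to derive t1/2, CL and Vss.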

[13] = Clearance in ICR mouse at 1 mg/kg, iv by LC-MS analysis; assay type: ADME, organism-based; design: dose 1 mg/kg, route intravenous; conditions: in vivo; in short: as §4
[14] = Volume of distribution at steady state in ICR mouse at 1 mg/kg, iv by LC-MS analysis; assay type: ADME, organism-based; design: dose 1 mg/kg, route intravenous; conditions: in vivo, read-out: Vdss; in short: as §4
[15] = Plasma concentration in CB17 SCID mouse xenografted with human DOHH2 cells at 10 mg/kg, iv qd administered for 14 days measured at 2 hrs post last dose; assay type: ADME, organism-based, DOHH-2; design: dose 10 mg/kg, route intravenous
In short: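 Female CB17/SCID mice were given 5 × 10⁶ DoHH2 cells subcutaneously. When tumours averaged ~167 mm³, mice were randomised into four groups (n = 6/group). Dosing was by tail-vein injection once daily for 14 consecutive days. Plasma compound levels were determined at 2 and 24 h after the final dose.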

[16] = Plasma concentration in CB17 SCID mouse xenografted with human DOHH2 cells at 20 mg/kg, iv qd administered for 14 days measured at 2 hrs post last dose; assay type: ADME, organism-based, DOHH-2; design: dose 20 mg/kg, route intravenous
In short: (§5)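 Same DoHH2 xenograft study in female CB17/SCID mice, tail-vein dosing once daily for 14 days. Plasma compound concentrations determined at 2 and 24 h after the last administration.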

[17] = Plasma concentration in CB17 SCID mouse xenografted with human DOHH2 cells at 20 mg/kg, iv qd administered for 14 days measured at 24 hrs post last dose; assay type: ADME, organism-based, DOHH-2; design: dose 20 mg/kg, route intravenous; in short: as §5
[18] = Antitumor activity against human DOHH2 cells xenografted in CB17 SCID mouse assessed as tumor growth inhibition at 20 mg/kg, iv qd administered for 14 days measured over 14 days of compound treatment relative to vehicle-treated control; conditions: DOHH-2, iv, 336 h, read-out: TGI
[19] = system: Mus musculus; experiment: Toxicity in CB17 SCID mouse xenografted with human DOHH2 cells assessed as body weight fluctuations at 10 mg/kg, iv qd administered for 14 days measured over 14 days of compound treatment; assay type: organism-based, DOHH-2; design: dose 10 mg/kg, route intravenous; conditions: in vivo, 336 h
In short: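 Female CB17/SCID mice carried subcutaneous DoHH2 xenografts (5 × 10⁶ cells injected), randomised at ~167 mm³ mean tumour volume into four groups (n = 6/group). Compound was given intravenously via the tail vein once daily for 14 consecutive days. Body weights were tracked over time throughout the study.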

[20] = system: Mus musculus; experiment: Toxicity in CB17 SCID mouse xenografted with human DOHH2 cells assessed as body weight fluctuations at 20 mg/kg, iv qd administered for 14 days measured over 14 days of compound treatment; assay type: organism-based, DOHH-2; design: dose 20 mg/kg, route intravenous; conditions: in vivo, 336 h
In short: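 DoHH2 subcutaneous xenograft in female CB17/SCID mice (5 × 10⁶ cells; dosing from ~167 mm³ mean tumor volume; n = 6/group). Daily tail-vein dosing for 14 consecutive days. Body weights followed over time across the study.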

[21] = target: Tyrosine-protein kinase CSK (Homo sapiens) (UniProt P41240); experiment: Inhibition of CSK (unknown origin) at 0.5 uM by [33P]-ATP filter binding assay; in short: as §1
Sequence of Tyrosine-protein kinase CSK (Homo sapiens) (P41240 2-450 limits assumed): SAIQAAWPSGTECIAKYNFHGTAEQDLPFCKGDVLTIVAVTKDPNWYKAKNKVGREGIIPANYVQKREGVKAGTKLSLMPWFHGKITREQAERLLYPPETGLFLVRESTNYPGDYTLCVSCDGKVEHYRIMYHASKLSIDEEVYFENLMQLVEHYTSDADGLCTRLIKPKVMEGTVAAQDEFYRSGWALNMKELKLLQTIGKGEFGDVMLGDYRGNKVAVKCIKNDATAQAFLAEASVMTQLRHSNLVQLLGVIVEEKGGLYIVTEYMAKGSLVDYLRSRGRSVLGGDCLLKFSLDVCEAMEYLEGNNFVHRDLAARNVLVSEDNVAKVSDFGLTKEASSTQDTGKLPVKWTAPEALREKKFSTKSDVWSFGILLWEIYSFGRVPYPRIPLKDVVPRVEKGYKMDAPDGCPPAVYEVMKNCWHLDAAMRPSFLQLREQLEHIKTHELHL

[22] = target: Cytoplasmic tyrosine-protein kinase BMX (Homo sapiens, UniProt P51813); experiment: Inhibition of Bmx (unknown origin) after 1 hr by HTRF assay; in short: as §2
Sequence of Cytoplasmic tyrosine-protein kinase BMX (P51813 whole entry): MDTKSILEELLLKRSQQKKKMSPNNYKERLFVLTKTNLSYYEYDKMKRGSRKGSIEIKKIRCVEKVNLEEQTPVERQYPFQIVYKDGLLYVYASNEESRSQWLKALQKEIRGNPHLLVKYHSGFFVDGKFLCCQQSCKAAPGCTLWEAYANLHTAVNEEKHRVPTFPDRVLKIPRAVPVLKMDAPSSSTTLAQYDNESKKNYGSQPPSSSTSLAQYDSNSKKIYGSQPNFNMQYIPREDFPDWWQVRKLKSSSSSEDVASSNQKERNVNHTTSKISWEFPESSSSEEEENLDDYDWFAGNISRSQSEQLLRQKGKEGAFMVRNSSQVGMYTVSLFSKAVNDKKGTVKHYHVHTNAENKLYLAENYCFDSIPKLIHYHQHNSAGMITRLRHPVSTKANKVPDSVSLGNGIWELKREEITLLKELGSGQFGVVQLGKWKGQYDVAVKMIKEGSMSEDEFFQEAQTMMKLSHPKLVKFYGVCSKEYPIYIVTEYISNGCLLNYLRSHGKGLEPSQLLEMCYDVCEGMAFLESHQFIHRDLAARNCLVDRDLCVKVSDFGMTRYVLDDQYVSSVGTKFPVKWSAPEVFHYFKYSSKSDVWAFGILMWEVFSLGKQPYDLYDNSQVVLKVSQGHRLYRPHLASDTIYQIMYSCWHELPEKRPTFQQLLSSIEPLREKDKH

[23] = Binding affinity to glutathione in PBS buffer assessed as glutathione-compound adduct formation at 100 uM at pH 7.4 at 37 degC after 2 hrs
In short: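 Compound (100 μM) incubated with 5 mM glutathione in PBS, pH 7.4, at 37 °C. Checked for GSH−compound adducts after 2 h.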

[24] = target: Tyrosine-protein kinase ABL1 (Homo sapiens) (UniProt P00519); experiment: Inhibition of ABL (unknown origin) at 0.5 uM by [33P]-ATP filter binding assay; in short: as §1
Sequence of Tyrosine-protein kinase ABL1 (Homo sapiens) (P00519 whole entry): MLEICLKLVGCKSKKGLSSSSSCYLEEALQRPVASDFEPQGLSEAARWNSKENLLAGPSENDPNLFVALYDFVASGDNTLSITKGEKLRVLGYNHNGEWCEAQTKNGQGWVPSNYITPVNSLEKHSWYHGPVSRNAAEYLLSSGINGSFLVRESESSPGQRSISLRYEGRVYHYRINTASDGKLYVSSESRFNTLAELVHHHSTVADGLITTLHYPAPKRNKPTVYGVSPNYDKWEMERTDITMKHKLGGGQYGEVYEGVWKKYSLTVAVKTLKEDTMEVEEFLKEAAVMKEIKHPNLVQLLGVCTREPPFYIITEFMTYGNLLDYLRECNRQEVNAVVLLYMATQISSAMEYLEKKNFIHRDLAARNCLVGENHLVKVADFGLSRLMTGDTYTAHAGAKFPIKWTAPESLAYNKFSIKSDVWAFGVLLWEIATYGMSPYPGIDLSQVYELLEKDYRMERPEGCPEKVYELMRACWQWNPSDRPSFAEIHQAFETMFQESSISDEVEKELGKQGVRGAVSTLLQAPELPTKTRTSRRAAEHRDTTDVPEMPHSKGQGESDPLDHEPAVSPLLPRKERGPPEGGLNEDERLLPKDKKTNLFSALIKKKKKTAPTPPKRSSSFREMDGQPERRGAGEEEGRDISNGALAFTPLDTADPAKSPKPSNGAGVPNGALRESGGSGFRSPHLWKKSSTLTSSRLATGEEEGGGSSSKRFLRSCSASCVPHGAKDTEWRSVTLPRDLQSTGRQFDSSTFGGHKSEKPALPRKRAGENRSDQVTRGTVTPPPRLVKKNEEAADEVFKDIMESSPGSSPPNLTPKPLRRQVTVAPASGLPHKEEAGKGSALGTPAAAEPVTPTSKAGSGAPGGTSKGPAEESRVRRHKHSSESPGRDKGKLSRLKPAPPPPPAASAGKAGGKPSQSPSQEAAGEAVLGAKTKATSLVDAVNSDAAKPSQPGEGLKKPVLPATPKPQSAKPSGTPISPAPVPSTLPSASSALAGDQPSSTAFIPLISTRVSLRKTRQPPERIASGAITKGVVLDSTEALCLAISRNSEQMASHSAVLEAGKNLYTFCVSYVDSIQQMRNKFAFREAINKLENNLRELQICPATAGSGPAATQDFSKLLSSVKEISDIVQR

[25] = target: Tyrosine-protein kinase Lck (Homo sapiens) (UniProt P06239); experiment: Inhibition of Lck (unknown origin) at 0.5 uM by [33P]-ATP filter binding assay; in short: as §1

C=CC(=O)Nc1cccc(Nc2ncc(NC(=O)c3cc(NC(=O)c4cccc(C(F)(F)F)c4)ccc3C)cn2)c1
inhibition [1]: Active
IC50 [2]: 2.7 nM
IC50 [3]: 11 nM
IC50 [4]: 5.5 nM
IC50 [5]: > 30000 nM
Activity [6]: Active
growth inhibition (GI) [7]: Active
growth inhibition (GI) [8]: Active
GI50 [9]: 8 nM
GI50 [10]: 31 nM
remaining at 24 h, 1 µM [11]: 94%
half-life [12]: 2.8 h
clearance [13]: 6.85 mL/min/kg
Vd [14]: 0.2 L/kg
concentration at 2 h [15]: 378 ng/mL
concentration at 2 h [16]: 2100 ng/mL
concentration at 24 h [17]: 13 ng/mL
inhibition in vivo at 20 mg/kg [18]: 66%
Activity [19]: Non-toxic
Activity [20]: Non-toxic
inhibition [21]: Active
IC50 [22]: 1.9 nM
Activity [23]: inactive
inhibition [24]: Active
inhibition [25]: Active
